According to PubChem BioAssay:
Calls of active or inactive are those of the source.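 Rule for the calls, unless noted: active = current rise at least 3 SD above the untreated control mean in each of two repeat wells; inactive = the rest.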

What was measured:
[1] = nonspecific flux increase, KCNQ1-free cells – parental CHO cells, counter-screen for KCNQ1 potentiator project (AID 493006;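 active = duplicate-averaged activation above buffer control mean plus 5 SD of those controls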;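 for activation: fluorescence ratio of max minus min over baseline after K+ and Tl+ depolarization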); details: parental CHO-K1 cells, FluxOR thallium flux, at 10 µM; stronger effect = higher value
In short: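 Material: untransfected host CHO-K1 cells with FluxOR thallium dye. Timing: overnight 37 °C plating, 90 min RT dye, 20 min compound. Detection: kinetic FluxOR fluorescence, 10 s baseline, 110 s after stimulus. Read-out basis: max-minus-min fluorescence over baseline, percent of buffer-to-R-L3 span. Replicates: duplicate wells per compound, percent values averaged.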

[2] = target: Potassium voltage-gated channel subfamily KQT member 1 (Homo sapiens) (UniProt P51787); assay: enhancement of KCNQ1 channel thallium flux – FluxOR thallium flux, CHO cells, duplicates, confirmation (AID 493007;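 active = potentiation averaged over duplicate wells exceeding buffer-only control mean by more than 3 SD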;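 for outcome: cells depolarized by a potassium plus thallium sulfate stimulus after compound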); details: KCNQ1 cell line, FluxOR thallium flux fluorescence, at 10 µM; stronger effect = higher value, % of reference activator effect, buffer zero
In short: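 Test system – KCNQ1-expressing CHO cell line · Incubation – FluxOR dye loading 90 min, compound exposure 20 min, room temperature · Detection – FluxOR Tl+ flux fluorescence, 10 s baseline plus 110 s recording · Controls – buffer-only wells as 0% and R-L3 activator as 100%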

[3] = target: Potassium voltage-gated channel subfamily KQT member 2 (Rattus norvegicus) (UniProt O88943); assay: KCNQ2 thallium flux enhancement – KCNQ2-CHO-K1 cells, selectivity assay for KCNQ1 potentiator project (AID 493009;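 active = mean duplicate potentiation above the buffer control mean plus 5 SD of buffer wells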;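 note: assay conditions were tuned for KCNQ1 rather than KCNQ2 modulators; signal is max minus min fluorescence divided by baseline after thallium stimulus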); details: FluxOR thallium flux fluorescence, at 10 µM; stronger effect = higher value, scaled: buffer 0, activator control 100
[4] = target: Potassium voltage-gated channel subfamily KQT member 1 (Homo sapiens) (UniProt P51787); assay: KCNQ1 activators by electrophysiology – IonWorks patch clamp, KCNQ1-CHO cells, orthogonal assay for KCNQ1 potentiator project, confirmation (AID 493184); details: automated patch clamp current, at 10 µM; stronger effect = higher value
In short: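 Read-out: Percent current increase versus pre-compound level | Assay system: CHO cells carrying KCNQ1 | Measured by: Automated perforated-patch electrophysiology | Medium: External bath solution at pH 7.4 | Dosing: One dose, 10 µM final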

Potassium voltage-gated channel subfamily KQT member 1 (Homo sapiens), sequence (P51787 whole entry, looked up): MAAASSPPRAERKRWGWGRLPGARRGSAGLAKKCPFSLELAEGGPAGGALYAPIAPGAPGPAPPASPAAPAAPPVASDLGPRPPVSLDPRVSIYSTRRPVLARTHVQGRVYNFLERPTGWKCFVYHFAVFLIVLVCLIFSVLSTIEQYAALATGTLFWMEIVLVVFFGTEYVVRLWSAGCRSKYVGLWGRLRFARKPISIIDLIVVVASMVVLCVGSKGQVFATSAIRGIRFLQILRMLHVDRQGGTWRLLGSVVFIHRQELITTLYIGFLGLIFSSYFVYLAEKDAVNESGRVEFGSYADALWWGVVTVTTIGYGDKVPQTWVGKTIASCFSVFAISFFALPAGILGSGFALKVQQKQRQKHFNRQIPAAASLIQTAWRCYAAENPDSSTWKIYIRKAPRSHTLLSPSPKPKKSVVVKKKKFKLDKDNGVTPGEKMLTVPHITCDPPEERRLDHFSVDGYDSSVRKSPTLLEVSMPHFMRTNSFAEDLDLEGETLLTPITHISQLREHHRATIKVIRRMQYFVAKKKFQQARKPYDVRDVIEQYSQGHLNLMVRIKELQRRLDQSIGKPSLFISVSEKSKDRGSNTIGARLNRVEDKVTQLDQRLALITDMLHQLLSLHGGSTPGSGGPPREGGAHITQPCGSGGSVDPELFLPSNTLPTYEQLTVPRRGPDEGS
Potassium voltage-gated channel subfamily KQT member 2 (Rattus norvegicus), sequence (O88943 whole entry, looked up): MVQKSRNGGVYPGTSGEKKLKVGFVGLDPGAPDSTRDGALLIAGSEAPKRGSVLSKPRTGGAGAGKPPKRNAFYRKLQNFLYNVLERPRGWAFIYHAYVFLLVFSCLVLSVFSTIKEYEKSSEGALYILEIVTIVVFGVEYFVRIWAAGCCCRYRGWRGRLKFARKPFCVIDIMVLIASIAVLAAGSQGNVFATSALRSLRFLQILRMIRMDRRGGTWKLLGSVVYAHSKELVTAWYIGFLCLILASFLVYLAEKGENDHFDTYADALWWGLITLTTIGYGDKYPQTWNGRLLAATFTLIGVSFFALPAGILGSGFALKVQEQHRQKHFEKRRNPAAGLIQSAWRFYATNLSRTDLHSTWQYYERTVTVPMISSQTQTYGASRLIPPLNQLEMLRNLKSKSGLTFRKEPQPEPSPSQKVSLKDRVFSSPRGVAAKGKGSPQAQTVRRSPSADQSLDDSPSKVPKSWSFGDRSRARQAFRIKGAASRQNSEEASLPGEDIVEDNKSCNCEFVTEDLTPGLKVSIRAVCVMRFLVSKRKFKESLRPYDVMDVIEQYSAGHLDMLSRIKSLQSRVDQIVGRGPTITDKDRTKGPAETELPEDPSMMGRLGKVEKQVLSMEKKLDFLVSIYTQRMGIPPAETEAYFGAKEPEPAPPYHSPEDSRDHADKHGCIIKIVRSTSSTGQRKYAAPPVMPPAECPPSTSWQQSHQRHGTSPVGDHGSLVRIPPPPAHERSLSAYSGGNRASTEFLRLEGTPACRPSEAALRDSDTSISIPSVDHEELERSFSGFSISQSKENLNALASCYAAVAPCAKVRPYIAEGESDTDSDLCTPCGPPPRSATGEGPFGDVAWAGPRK

O=c1cc(-c2c(F)c(F)c(F)c(F)c2F)oc2ccccc12
outcome [1]: inactive
outcome [2]: inactive
outcome [3]: inactive
outcome [4]: inactive

COc1ccc(C)cc1NC(=O)C(=O)NNC(=O)COc1ccc(Cl)cc1
activation [1]: 166% (active)
potentiation [2]: 195% (active)
potentiation [3]: 258% (active)
outcome [4]: inactive

CN1CCN(S(=O)(=O)c2cccc(C(=O)Nc3cc(Cl)ccc3N3CCOCC3)c2)CC1
outcome [1]: inactive
outcome [2]: inactive
outcome [3]: inactive
outcome [4]: inactive

Cc1cc(N=Cc2cc(Br)ccc2O)no1
activation [1]: 144% (active)
outcome [2]: inactive
outcome [3]: inactive
outcome [4]: inactive

CCOC(=O)C1(CCCc2ccccc2)CCN(Cc2cnc(C)s2)CC1
outcome [1]: inactive
outcome [2]: inactive
outcome [3]: inactive
outcome [4]: inactive

CCc1ccc(OCC(=O)Nc2ccc(S(=O)(=O)N3CCOCC3)cc2)cc1
outcome [1]: inactive
outcome [2]: inactive
outcome [3]: inactive
outcome [4]: inactive

CCCCCC/C(C)=C1/SC(=S)NC1=O
activation [1]: 752% (active)
potentiation [2]: 264% (active)
potentiation [3]: 612% (active)
outcome [4]: inactive

FC(F)Sc1nc2ccccc2[nH]1
activation [1]: 154% (active)
outcome [2]: inactive
outcome [3]: inactive
outcome [4]: inactive

CC(=O)N1CCN=C1SCc1ccc(F)cc1
activation [1]: 355% (active)
potentiation [2]: 120% (active)
potentiation [3]: 329% (active)
outcome [4]: inactive

COc1ccc(N=Nc2ccc(O)c3ncccc23)cc1
activation [1]: 176% (active)
potentiation [2]: 90% (active)
potentiation [3]: 249% (active)
outcome [4]: inactive

COc1cccc(C2=NOC(C(=O)NCc3cccs3)C2)c1 (stereo not given)
outcome [1]: inactive
outcome [2]: inactive
outcome [3]: inactive
outcome [4]: inactive

C=C[C@@]1(C)CC(=O)[C@]2(O)[C@@]3(C)[C@@H](O)CCC(C)(C)[C@@H]3[C@H](OC(C)=O)[C@H](O)[C@@]2(C)O1
outcome [1]: inactive
outcome [2]: inactive
outcome [3]: inactive
outcome [4]: inactive

CCOC(=O)c1sc2nc(C)nc(SCC(=O)N(C)C3CCS(=O)(=O)C3)c2c1C (stereo not given)
outcome [1]: inactive
potentiation [2]: 17.5% (active)
potentiation [3]: 142% (active)
outcome [4]: inactive

O=C(NCc1ccco1)c1ccc(=O)oc1
outcome [1]: inactive
outcome [2]: inactive
outcome [3]: inactive
outcome [4]: inactive

CC(C)c1ccc(NC(=O)C2CC(=O)N=C(N)S2)cc1 (stereo not given)
activation [1]: 164% (active)
potentiation [2]: 41.5% (active)
potentiation [3]: 227% (active)
outcome [4]: inactive

COc1ccccc1NC(=O)C(=O)NNC(=O)COc1ccc2ccccc2c1
activation [1]: 442% (active)
potentiation [2]: 174% (active)
potentiation [3]: 555% (active)
outcome [4]: inactive

O=C(NCc1cccs1)C1CC(c2ccccc2O)=NO1 (stereo not given)
outcome [1]: inactive
outcome [2]: inactive
outcome [3]: inactive
outcome [4]: inactive

CSc1ccc(NC(=O)CC(C)=O)cc1
outcome [1]: inactive
outcome [2]: inactive
outcome [3]: inactive
outcome [4]: inactive

CCC(=O)NC(=Nc1nc2ccccc2s1)NC(=O)CC
outcome [1]: inactive
outcome [2]: inactive
outcome [3]: inactive
outcome [4]: inactive

COc1ccc(C(=O)O/N=C(\N)Cc2ccc(Cl)cc2)cc1OC
outcome [1]: inactive
outcome [2]: inactive
outcome [3]: inactive
outcome [4]: inactive

N#CC1=C(Nc2ccccc2)SC=C(c2ccc(Br)cc2)N=C1N1CCOCC1
outcome [1]: inactive
outcome [2]: inactive
outcome [3]: inactive
outcome [4]: inactive

O=C(NC(=S)Nc1ccc(C(F)(F)F)cc1)c1csnn1
activation [1]: 590% (active)
potentiation [2]: 269% (active)
potentiation [3]: 555% (active)
outcome [4]: inactive

Cc1ccccc1C(=O)NC1CC(C)(C)NC(C)(C)C1
outcome [1]: inactive
outcome [2]: inactive
outcome [3]: inactive
outcome [4]: inactive

Cc1ccc(-c2csc3ncnc(SCc4ccc(C(=O)O)cc4)c23)cc1
activation [1]: 197% (active)
potentiation [2]: 36.5% (active)
potentiation [3]: 175% (active)
outcome [4]: inactive

OC(c1cc(C(F)(F)F)nc2c(Cl)cc(Cl)cc12)C1CCCCN1 (stereo not given)
outcome [1]: inactive
outcome [2]: inactive
outcome [3]: inactive
outcome [4]: inactive

CC(C)(C)n1nnnc1C(c1cc2cc3c(cc2[nH]c1=O)OCCO3)N1CCSCC1 (stereo not given)
outcome [1]: inactive
outcome [2]: inactive
outcome [3]: inactive
outcome [4]: inactive

S=c1nn[nH]n1C12CC3CC(CC(C3)C1)C2
activation [1]: 206% (active)
potentiation [2]: 51.5% (active)
potentiation [3]: 210% (active)
outcome [4]: inactive

Cc1ccc(C(=O)N/N=C(/CC(=O)c2cccs2)C(F)(F)F)cc1
activation [1]: 234% (active)
potentiation [2]: 66.5% (active)
potentiation [3]: 246% (active)
outcome [4]: inactive

O=C1c2cccc3cccc(c23)C(=O)N1c1cccc(O)c1
outcome [1]: inactive
outcome [2]: inactive
outcome [3]: inactive
outcome [4]: inactive

O=C(O)c1c2c(nc3ccccc13)/C(=C/c1cccc([N+](=O)[O-])c1)CCC2
activation [1]: 172% (active)
potentiation [2]: 64% (active)
potentiation [3]: 199% (active)
outcome [4]: inactive

O=C(CN1CCCC1)Nc1ccc2c(c1)CCC2
outcome [1]: inactive
outcome [2]: inactive
outcome [3]: inactive
outcome [4]: inactive

O=C(NC(=S)N1CCCc2ccccc21)c1ccc(Br)cc1
activation [1]: 222% (active)
potentiation [2]: 112% (active)
potentiation [3]: 300% (active)
outcome [4]: inactive

COC(=O)c1ccccc1NC(=S)NC(NC(=O)c1ccco1)C(Cl)(Cl)Cl (stereo not given)
activation [1]: 138% (active)
potentiation [2]: 54% (active)
potentiation [3]: 232% (active)
outcome [4]: inactive

O=C(NC(=S)N(CCc1ccccc1)CCc1ccccc1)c1ccco1
activation [1]: 408% (active)
potentiation [2]: 364% (active)
potentiation [3]: 560% (active)
outcome [4]: inactive

CCCCCn1c(=O)c2ccccc2n2c(=S)[nH]nc12
activation [1]: 152% (active)
potentiation [2]: 39% (active)
potentiation [3]: 158% (active)
outcome [4]: inactive

O=C(Cn1c(=O)oc2ccccc21)N1CCN(c2ccc(N3CCOCC3)nn2)CC1
outcome [1]: inactive
outcome [2]: inactive
outcome [3]: inactive
outcome [4]: inactive

Cc1nn(C)c(C(=O)NC(=S)Nc2ccc([N+](=O)[O-])cc2)c1Cl
activation [1]: 166% (active)
potentiation [2]: 72% (active)
potentiation [3]: 196% (active)
outcome [4]: inactive

c1ccc(-n2cnc3cc(NCc4cccs4)ccc32)cc1
outcome [1]: inactive
outcome [2]: inactive
outcome [3]: inactive
outcome [4]: inactive

Cc1ccccc1C(=O)Nc1nc(=S)ss1
activation [1]: 250% (active)
potentiation [2]: 72% (active)
potentiation [3]: 267% (active)
outcome [4]: inactive

CCSc1nc2c(sc3ccccc32)c(=O)n1C(C)C
activation [1]: 310% (active)
potentiation [2]: 206% (active)
potentiation [3]: 479% (active)
outcome [4]: inactive

O=C(CC1C(=O)NCCN1Cc1cccc(F)c1)NCCCN1CCCC1=O (stereo not given)
outcome [1]: inactive
outcome [2]: inactive
outcome [3]: inactive
outcome [4]: inactive

Cc1ccc(C(=O)OCC(=O)N(C)c2ccccc2)cc1C
activation [1]: 397% (active)
potentiation [2]: 252% (active)
potentiation [3]: 405% (active)
outcome [4]: inactive

COc1ccc(C(=O)c2cc([N+](=O)[O-])ccc2N2CCOCC2)cc1
outcome [1]: inactive
outcome [2]: inactive
outcome [3]: inactive
outcome [4]: inactive

O=C1OC(c2ccc(F)cc2)=N/C1=C\c1ccc(Br)o1
activation [1]: 228% (active)
potentiation [2]: 80.5% (active)
potentiation [3]: 266% (active)
outcome [4]: inactive

COCCn1cnc2c1c(=O)n(CC#N)c(=O)n2Cc1ccccc1
outcome [1]: inactive
outcome [2]: inactive
outcome [3]: inactive
outcome [4]: inactive

COC(=O)C(C)Sc1nc2c(c(=O)n(C)c(=O)n2C)n1Cc1cccc(C)c1 (stereo not given)
outcome [1]: inactive
outcome [2]: inactive
outcome [3]: inactive
outcome [4]: inactive

S=c1nc(-c2ccccc2)[nH]c2ccc(Br)cc12
activation [1]: 578% (active)
potentiation [2]: 294% (active)
potentiation [3]: 602% (active)
outcome [4]: inactive

COC(=O)c1c(N2C(=O)CC(Sc3ncccc3C(=O)O)C2=O)sc(C)c1C (stereo not given)
outcome [1]: inactive
outcome [2]: inactive
outcome [3]: inactive
outcome [4]: inactive

COc1ccccc1NC(=O)C(=O)NNC(=O)c1ccco1
activation [1]: 240% (active)
potentiation [2]: 62.5% (active)
potentiation [3]: 210% (active)
outcome [4]: inactive

Cn1c(=O)nc2n(Cc3ccccc3)c3ccccc3cc-2c1=O
outcome [1]: inactive
outcome [2]: inactive
outcome [3]: inactive
outcome [4]: inactive

CCOCC(=O)Nc1ccc2c(c1)N(S(=O)(=O)c1cccs1)CCC2
outcome [1]: inactive
outcome [2]: inactive
outcome [3]: inactive
outcome [4]: inactive

COc1cc2c(cc1OC)CN(C(=O)COc1ccccc1[N+](=O)[O-])CC2
outcome [1]: inactive
outcome [2]: inactive
outcome [3]: inactive
outcome [4]: inactive

C=CCn1c(O)c(N=NC(=S)Nc2ccccc2C)c2cc(S(=O)(=O)N3CCOCC3)ccc21
activation [1]: 218% (active)
potentiation [2]: 45% (active)
potentiation [3]: 226% (active)
outcome [4]: inactive

CCNC(=S)/N=C(\N)Nc1nc(C)c2cc(C)ccc2n1
outcome [1]: inactive
outcome [2]: inactive
outcome [3]: inactive
outcome [4]: inactive

Cc1c(CN(C)C)c2c(n1C)C(=O)c1ccc(Br)cc1-2
activation [1]: 146% (active)
potentiation [2]: 53% (active)
potentiation [3]: 159% (active)
outcome [4]: inactive

Cc1ccc(S(=O)(=O)NN2C(=O)/C(=C/c3cccs3)SC2=S)cc1
activation [1]: 163% (active)
potentiation [2]: 22.5% (active)
potentiation [3]: 159% (active)
outcome [4]: inactive

CCOc1ccc(C(=O)N2CCCC(c3nc(-c4ccc(C)o4)no3)C2)cc1 (stereo not given)
outcome [1]: inactive
outcome [2]: inactive
outcome [3]: inactive
outcome [4]: inactive

O=C(N/N=C/c1ccccn1)c1sc2ccccc2c1Cl
activation [1]: 156% (active)
potentiation [2]: 41% (active)
potentiation [3]: 207% (active)
outcome [4]: inactive

Cc1cccc(-n2c(=S)[nH]c3sc4c(c3c2=O)CCc2ccccc2-4)c1
activation [1]: 240% (active)
potentiation [2]: 149% (active)
potentiation [3]: 330% (active)
outcome [4]: inactive

CSc1nc(C)cc(OCC(=O)N/N=C/c2ccccc2O)n1
outcome [1]: inactive
outcome [2]: inactive
outcome [3]: inactive
outcome [4]: inactive
